In the library only some 3.5% were active in any assay of this set; here they are far more common.
MrgX1 antag: antagonists of human MrgX1 receptor. Q96LB2. MRGX1-HEK293 calcium flux, Fluo-4, BAM8-22 antagonism; stronger effect = lower value. B-score at 10 µM. hit rate 1.3% among 310,000;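 active = calcium-response B-score plate-corrected more than 3 library SD below zero, starting fluorescence within 5 deviations, no agonist response on first addition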;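 note: peak minus trough fluorescence over baseline after final BAM8-22 challenge near maximal dose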
Target sequence (Q96LB2 whole entry, looked up): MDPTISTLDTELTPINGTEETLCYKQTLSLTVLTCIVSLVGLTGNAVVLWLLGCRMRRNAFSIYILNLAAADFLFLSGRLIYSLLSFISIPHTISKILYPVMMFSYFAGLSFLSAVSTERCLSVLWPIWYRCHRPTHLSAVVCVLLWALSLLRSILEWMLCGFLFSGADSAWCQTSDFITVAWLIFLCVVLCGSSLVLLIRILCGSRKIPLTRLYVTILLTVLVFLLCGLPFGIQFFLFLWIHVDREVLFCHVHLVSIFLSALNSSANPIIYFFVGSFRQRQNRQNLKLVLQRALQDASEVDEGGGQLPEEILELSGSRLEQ
RGS4 act: RGS4 potentiation or activation. HEK293 M3R/inducible RGS4, carbachol calcium flux Fluo4; stronger effect = lower value. B-score at 10 µM. hit rate 0.92% among 310,000. AID 463111;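 active = B-score of the integrated calcium signal more than 4 SD below the library mean, with starting fluorescence not abnormally high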;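 note: negative B-score means reduced calcium response which marks RGS4 activation or potentiation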
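Assay system: HEK293 FlpIn-TREx cells, stable M3R, doxycycline-inducible RGS4 / Probe or stimulus: carbachol, ECmax concentration / Times: overnight RGS4 induction, 30 min dye load 37 °C, 20 min compound RT / Signal: kinetic calcium fluorescence imaging with Fluo4-AM dye, 2 µM / Measure: Agonist-evoked peak-minus-minimum fluorescence over baseline, integrated ratio, B score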
RGS4 block: human RGS4 inhibition. hit rate 0.45% among 310,000. HEK293 M3R/RGS4 inducible, Fluo-4 calcium flux; stronger effect = higher value; triggered by carbachol at its EC20. AID 463165. B-score at 10 µM;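 active = B-score, a plate-corrected calcium signal, over three deviations above library mean, with baseline fluorescence within five deviations of library mean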;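 note: RGS4 expression induced by doxycycline in cells with stable M3 receptor; B-score is computed from the integrated fluorescence ratio over baseline after carbachol; higher B-score means a larger calcium signal and so more RGS4 inhibition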
Target sequence (P49798 whole entry, looked up): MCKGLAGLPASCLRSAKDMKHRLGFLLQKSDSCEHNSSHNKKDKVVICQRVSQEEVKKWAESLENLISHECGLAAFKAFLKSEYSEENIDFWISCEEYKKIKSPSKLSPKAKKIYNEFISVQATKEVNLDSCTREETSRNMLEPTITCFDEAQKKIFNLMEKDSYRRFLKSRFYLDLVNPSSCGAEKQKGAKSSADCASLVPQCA
MrgX1 agonist: activates human MrgX1 receptor signaling; MrgX1-HEK293 cells, Fluo-4 calcium fluorescence, agonist mode; stronger effect = higher value; AID 588627; hit rate 0.44% among 310,000; B-score at 10 µM;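 active = calcium response B-score plate-corrected fluorescence ratio at least 3 library SD, with starting fluorescence B-score inside 5 SD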
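Assay system: stable human MrgX1 HEK293 cell line. Quantity: 15,000 cells per well. Schedule: cells plated overnight, dye loaded 0.5 h 37 °C, 0.5 h room temperature. Detection: Fluo-4 NW calcium-flux fluorescence, kinetic read. Read-out basis: peak-minus-minimum fluorescence over baseline, converted to B scores. Control set: positive and negative control wells on each plate.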
MrgX1 PAM: human MrgX1 positive allosteric modulation, primary screen | MrgX1-HEK293, Fluo-4 calcium flux, FDSS; stronger effect = higher value | B-score at 10 µM | hit rate 0.63% among 310,000 | AID 588675;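 active = plate-corrected calcium response at least 3 library SD above typical, normal starting fluorescence, not activating the receptor alone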;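 note: compound read alongside a low EC10 to EC30 dose of BAM8-22 agonist; peak minus trough fluorescence over baseline measured at the second addition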
The depositor's hits bear a star; i = inactive; · = no result given.

SMILES | MrgX1 antag | RGS4 act | RGS4 block | MrgX1 agonist | MrgX1 PAM
O=C1c2ccccc2NC(c2cccc([N+](=O)[O-])c2)N1CCc1ccccc1 (stereo unspecified) | i | i | i | i | 15*
Cc1ccc(N2C(=O)C3NN=C(C(=O)OCc4ccccc4)C3C2=O)cc1 (stereo unspecified) | i | i | i | i | i
Cc1cccc(C(=O)NC(=S)NNC(=O)COc2c(C)cccc2C)c1 | i | i | i | 27* | i
CCOC(=O)C(C#N)(Cc1cc(OC)cc(OC)c1)Cc1cc(OC)cc(OC)c1 | i | i | i | i | i
Cc1cccc(NC(=O)COC(=O)c2cccc3c2C(=O)c2ccccc2C3=O)c1C | i | -7.2* | i | i | i
O=C(c1cccs1)N1CCc2c([nH]c3ccccc23)C1c1ccccn1 (stereo unspecified) | i | i | i | i | i
Cc1nonc1C(=O)N/N=C/c1cc2c(cc1Br)OCO2 | -5* | i | i | i | i
CCN(CC)CCNC(=O)CCc1c(C)nc2c(c(C)nn2-c2ccc(C)c(C)c2)c1C | i | -7* | i | i | i
CC(Oc1ccccc1Cl)C(=O)Nc1ccc(S(=O)(=O)N2CCCC2)cc1 (stereo unspecified) | i | -7.2* | i | i | i
CCCCN(C(=O)COC(=O)COc1c(C)cc(C)cc1C)c1c(N)n(CCC)c(=O)[nH]c1=O | -8.2* | i | i | i | i
CSc1ccc(Cl)c(C(=O)NCCOc2cc(C)ccc2C(C)C)c1 | i | -7.2* | i | i | i
CC1CCCCN1C(=O)c1c([N+](=O)[O-])cnn1C (stereo unspecified) | -9.2* | i | i | i | i
Cc1ccccc1NC(=S)N1CCN(Cc2ccc3c(c2)OCO3)CC1 | i | i | i | i | i
C[C@@H]1C=CC(=O)O[C@@H]1c1ccc(Cl)cc1 | i | i | i | i | i
COc1ccccc1NC(=S)N/N=C/c1ccc(O)cc1 | i | i | i | i | 9*
CCn1c(=S)sc2c(=O)n(-c3ccccc3)c(SC)nc21 | i | i | i | i | 7.7*
Cc1cc(C(=O)NNS(=O)(=O)c2ccc(C(C)(C)C)cc2)nn1C(C)(C)C | i | i | i | i | 9.8*
Cc1ccc(C(CCN(Cc2ccccc2)C(=O)c2ccco2)c2ccco2)cc1 (stereo unspecified) | i | i | i | i | i
O=C(NC1CCCCC1)c1ccccc1NC(=O)C1CC1 | i | i | i | i | i
COc1ccccc1/C=C/C1C(C(=O)OCC(C)C)=C(C)N=C2SCCC(=O)N21 (stereo unspecified) | i | i | i | i | i
CCOC(=O)c1c(-c2ccc(C)o2)csc1N | i | i | i | i | i
O=C(NCC1CCCO1)/C(=C/c1ccccc1)NC(=O)c1ccccc1 (stereo unspecified) | i | i | i | i | i
CCc1ccc(CN2CCC(Oc3ccc(C(=O)N4CCCCC4)cc3)CC2)cc1 | i | -7.2* | i | i | i
COc1ccc(Cl)cc1/C=C(\C#N)C(N)=O | i | i | i | 30* | i
CCOP(=O)(OCC)C(NC(=O)Nc1ccccc1)c1ccccc1 (stereo unspecified) | -4.8* | i | i | i | i
SMILES | MrgX1 antag | RGS4 act | RGS4 block | MrgX1 agonist | MrgX1 PAM
CN(C(=O)COc1ccccc1C(=O)NCCOc1ccccc1)c1ccccc1 | -5.7* | -9.2* | i | i | i
CC(=O)N1c2ccc(S(=O)(=O)NCCC(=O)NCCc3ccc(C)cc3)cc2CC1C (stereo unspecified) | i | i | i | i | i
N#Cc1c(-c2ccccc2)cc(C2CC2)nc1N | i | i | i | i | i
CCCNC(=O)c1ccc(C2SCC(=O)N2CCc2ccccc2)cc1 (stereo unspecified) | i | i | i | i | i
C#CCOCCOCCOCCNc1nc(N2CCN(C(=O)[C@H](CCCCN)n3cc(C(N)CO)nn3)CC2)nc(N2CCN(C(=O)[C@H](CCC(=O)O)n3cc(C(N)[C@H](C)CC)nn3)CC2)n1 (stereo partly specified) | -4.5* | i | i | i | i
CSC1=NCCN1C(=O)COc1ccccc1 | i | i | i | i | i
O=C1c2ccccc2CSc2c(O)cccc21 | i | i | i | i | i
Cc1cc(OCC(=O)Nc2ccc(N3CCN(C(=O)c4ccco4)CC3)cc2)cc(C)c1Cl | i | i | i | i | i
CC(C)c1c(Cl)c(O)c(-c2ccccc2)c(=O)n1-c1ccc(F)cc1 | -5.3* | i | i | i | i
CCCCCCCCNC(C)C(O)c1ccc(SC(C)C)cc1 (stereo unspecified) | i | -7* | i | i | i
Cc1cccc(C)c1NC(=S)Nc1ccc(Cl)c(Cl)c1 | i | i | i | 32* | i
CCN(CC)CCNC(=O)CCCNC(=O)Cn1cnc2sc(C)c(C)c2c1=O | -9.1* | i | i | i | i
CCN(CC(=O)NC(=O)NCc1ccco1)Cc1ccccc1 | i | i | i | i | i
C/C(=N\n1cnnc1)c1ccccc1 | i | i | i | i | i
COc1ccccc1N1CCN(C(=O)c2cc(-c3ccc(F)cc3)[nH]c2C)CC1 | i | i | i | i | i
CC(C)CC(=O)C1=C(O)C(=O)N(Cc2ccccc2)C1c1ccccc1 (stereo unspecified) | i | i | i | i | 12*
CC1(c2ccccc2)NC(=O)N(CC(=O)NCc2cccc(Cl)c2)C1=O (stereo unspecified) | i | i | i | i | i
Cc1cc(C)nc(/N=C(\N)Nc2cccc([N+](=O)[O-])c2)n1 | i | i | i | 41* | i
Cc1ccc(NC(=O)c2[nH]cnc2C(=O)NN)cc1 | i | i | i | i | i
C=CC[n+]1c(-c2ccc(OC)c(OC)c2)csc1NNC(=O)Nc1ccccc1 | -4.6* | i | i | i | i
CC1(c2nnc(-c3ccc(Cl)cc3)o2)CC(c2c(Cl)cccc2Cl)=NO1 (stereo unspecified) | i | -9.2* | i | i | i
CCCOc1cccc(C2C(C(=O)c3cccs3)=C(O)C(=O)N2CCN2CCOCC2)c1 (stereo unspecified) | i | i | i | i | i
C=C(CO)C1Cc2cc(C(C)=O)ccc2O1 (stereo unspecified) | i | i | i | i | i
COCCNC(=S)N/N=C(\C)c1cccc(OC)c1 | i | i | i | i | i
COC(=O)c1cn(C(=O)OC)c2ccccc12 | i | i | i | i | i
O=C(CC1S/C(=N/N=C2CCCCCC2)NC1=O)Nc1ccccc1C(F)(F)F (stereo unspecified) | i | i | i | i | i
O=C1C(Cl)=C(NC2CCCCC2)C(=O)N1c1ccc(Cl)cc1 | i | i | i | i | 15*

High-throughput results: PubChem, Johns Hopkins Ion Channel Center
